Molecules are shown by their SMILES. pEC50: −log10 of the molar value. ≈ marks a conversion by molar mass, not a printed value. Calls of active or inactive are those of the source. The rule behind the calls is not given here.

The source of these data is ChEMBL document CHEMBL3352189 (J Med Chem, 2014).

The target of data set [1] is Cytochrome P450 2C19 (Homo sapiens, UniProt P33261). Briefly: Inhibition of human CYP2C19 at 10 uM. Format: ADME. The following applies: 10 µM.
For data set [2], the system named is Venezuelan equine encephalitis virus. Briefly: Antiviral activity against Venezuelan equine encephalitis virus TC83 infected in Vero 76 cells assessed as reduction in viral titer at 1 uM by crystal violet staining based microplaque assay relative to untreated control. Format: functional.
Data set [3] in a line: Cytotoxicity against african green monkey Vero 76 cells after 3 days by Celltiter-Glo reagent based assay. It counts as cell-based. Particulars: chlorocebus sabaeus, vero 76, 72 h. In a few lines: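 Vero 76 cells were seeded overnight at 12 000/well and given an 8-point 2-fold compound series (20 mM DMSO stock) in EMEM/10% FBS with no virus. Viability was read by CellTiter-Glo after 3 days relative to untreated cells. Run in duplicate; CC50 from a four-parameter logistic or sigmoidal fit.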

Data set [4] in a line: Aqueous solubility in PBS buffer. Format: physicochemical. In a few lines: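 Solubility measured in 1× PBS at pH 7.4.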
The subject of data set [5] is Venezuelan equine encephalitis virus. Briefly: Antiviral activity against Venezuelan equine encephalitis virus V3526 infected in Vero 76 cells assessed as reduction in virus-induced cytopathic effect after 2 days by Celltiter-Glo reagent based assay. It counts as functional, organism-based. Particulars: V3526, Vero 76, 48 h. Background: Cytopathic effects are the visible damage that an infection or toxin causes in cultured cells.

Data set [6] shares this test system. Briefly: Antiviral activity against Venezuelan equine encephalitis virus TrD infected in Vero 76 cells assessed as reduction in virus-induced cytopathic effect after 2 days by Celltiter-Glo reagent based assay. It counts as functional, organism-based. The following applies: Vero 76, 48 h.
Data set [7] shares this test system. Briefly: Antiviral activity against Venezuelan equine encephalitis virus TC83 infected in Vero 76 cells assessed as reduction in virus-induced cytopathic effect after 2 days by Celltiter-Glo reagent based assay. It counts as functional, organism-based. The following applies: TC83, Vero 76, 48 h.
Data set [8] shares this test system. Briefly: Antiviral activity against Venezuelan equine encephalitis virus TrD infected in Vero 76 cells assessed as reduction in viral titer at 5 uM by crystal violet staining based microplaque assay relative to untreated control. It counts as functional, organism-based.
Data set [9] is described as follows: Selectivity index, ratio of CC50 for african green monkey Vero 76 cells to EC50 for Venezuelan equine encephalitis virus TC83. Format: toxicity, cell-based. Particulars: read-out: Ratio CC50/EC50.
Data set [10] deals with Venezuelan equine encephalitis virus. Briefly: Antiviral activity against Venezuelan equine encephalitis virus TrD infected in Vero 76 cells assessed as reduction in viral titer at 0.5 uM by crystal violet staining based microplaque assay relative to untreated control. It counts as functional, organism-based.
Data set [11] has the same test system. Briefly: Antiviral activity against Venezuelan equine encephalitis virus TC83 infected in Vero 76 cells assessed as reduction in viral titer by crystal violet staining based microplaque assay relative to untreated control. It counts as functional, organism-based. Particulars: TC83, Vero 76.
For data set [12] the test system is unchanged. Briefly: Antiviral activity against Venezuelan equine encephalitis virus TrD infected in Vero 76 cells assessed as reduction in viral titer at 1 uM by crystal violet staining based microplaque assay relative to untreated control. It counts as functional.
Data set [13] in a line: Permeability at pH 7.4 by PAMPA assay. It counts as ADME.
Data set [14] addresses CYP2D6 (Homo sapiens, UniProt P10635). Briefly: Inhibition of human CYP2D6 at 10 uM. Format: ADME.

Sequence of CYP2D6 (P10635 whole entry): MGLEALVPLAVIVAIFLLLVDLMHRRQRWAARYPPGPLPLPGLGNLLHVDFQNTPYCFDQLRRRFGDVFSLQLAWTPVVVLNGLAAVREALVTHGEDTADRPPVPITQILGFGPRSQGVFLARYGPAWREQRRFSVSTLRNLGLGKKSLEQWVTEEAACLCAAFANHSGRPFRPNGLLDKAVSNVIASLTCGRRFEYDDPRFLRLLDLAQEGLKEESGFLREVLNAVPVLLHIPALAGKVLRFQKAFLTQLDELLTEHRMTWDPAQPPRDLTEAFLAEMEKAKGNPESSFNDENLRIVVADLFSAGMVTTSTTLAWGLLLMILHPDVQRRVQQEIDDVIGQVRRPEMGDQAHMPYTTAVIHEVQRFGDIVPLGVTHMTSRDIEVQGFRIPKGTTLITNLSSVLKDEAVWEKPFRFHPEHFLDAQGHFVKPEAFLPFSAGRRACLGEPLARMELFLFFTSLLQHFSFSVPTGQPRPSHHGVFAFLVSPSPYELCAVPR
Sequence of Cytochrome P450 2C19 (P33261 whole entry): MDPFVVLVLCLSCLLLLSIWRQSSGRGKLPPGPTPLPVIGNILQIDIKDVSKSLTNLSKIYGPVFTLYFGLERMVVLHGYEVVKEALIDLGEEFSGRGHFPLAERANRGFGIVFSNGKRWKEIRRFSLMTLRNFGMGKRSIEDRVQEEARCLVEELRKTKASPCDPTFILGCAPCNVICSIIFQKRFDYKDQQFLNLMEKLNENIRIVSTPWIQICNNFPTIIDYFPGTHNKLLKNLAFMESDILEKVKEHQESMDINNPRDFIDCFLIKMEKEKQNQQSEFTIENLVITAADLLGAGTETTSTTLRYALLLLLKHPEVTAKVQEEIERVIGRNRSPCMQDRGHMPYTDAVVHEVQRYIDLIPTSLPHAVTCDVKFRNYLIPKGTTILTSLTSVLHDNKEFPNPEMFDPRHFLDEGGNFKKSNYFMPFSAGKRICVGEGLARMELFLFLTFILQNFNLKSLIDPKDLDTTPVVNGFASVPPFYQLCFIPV

As to `Cc1c(OCC(F)(F)F)ccnc1C[S+]([O-])c1nc2ccccc2[nH]1` (centres undefined) [LANSOPRAZOLE], the “inhibition (INH)” value in [1] came to 86%.

As to `CCN1CCN(Cc2nc3ccc([N+](=O)[O-])cc3c(=O)n2-c2ccccc2F)CC1`, the “fold change (FC)” value in [2] was found to be 3. Moreover, the CC50 (commonly the concentration that lowers cell viability or growth by half) in data set [3] was above 50 µM. In data set [4], the solubility – broadly, the concentration that dissolves in the medium under given conditions – is above 122 µg/mL. Also, the pEC50 (usually the EC50 on a negative log10 scale, so that one unit is a factor of ten) is 6.52 in data set [5], 6.22 in data set [6] and 6.10 in data set [7]. Moreover, in [8], the inhibition – broadly, the change of the read-out against control, counted positive when it falls – is “Active”.

Turning to `COc1ccc(NC(=O)c2cc([N+](=O)[O-])ccc2/N=C2\CN(C)CCN2C)cc1`, the “fold change (FC)” value in [2] turned out to be 16000000. This compound also had a CC50 in [3] above 50 µM. For the same compound, the selectivity ratio in data set [9] is above 1250. In addition, the inhibition entry in [10], in data set [12] and in data set [8] was “Active” throughout. The same compound registered a solubility in data set [4] of 105.6 µg/mL (≈ 266 µM). Further, the pEC50 is 6.77 in data set [11], 7.70 in data set [5], 7.30 in data set [6] and 7.40 in [7].

Take `O=c1c2cc([N+](=O)[O-])ccc2nc(C2CCNCC2)n1-c1ccccc1`: the CC50 in [3] is above 50 µM. Further, in [9], the selectivity ratio was above 13.9. For the same compound, the pEC50 in [7] was 5.44.

As for `COc1cccc(NC(=O)c2cc([N+](=O)[O-])ccc2/N=C2\CN(C)CCN2C)c1`, in [3], the CC50 is above 50 µM. The selectivity ratio in data set [9] was above 6.2. In addition, the negative logarithm of the EC50 (pEC50) in [7] was 5.09.

As to `CN1CCN(C)/C(=N/c2ccc(C#N)cc2C(=O)Nc2ccccc2)C1`, the CC50 in data set [3] was above 50 µM. Further, the selectivity ratio in [9] is above 125. Moreover, the pEC50 in data set [7] was 6.40.

`CN1CCN(C)/C(=N/c2ccc([N+](=O)[O-])cc2C(=O)Nc2ccc(F)cc2)C1` registered a cytotoxic concentration (CC50) in data set [3] above 50 µM. Also, the selectivity ratio in data set [9] is above 556. In addition, in data set [7], the pEC50 is 7.05.

Turning to `CN1CCN(C)/C(=N/c2cc(F)c(C#N)cc2C(=O)Nc2ccccc2)C1`, the CC50 in data set [3] is above 50 µM. The selectivity ratio in [9] is above 125. Also, the negative logarithm of the EC50 (pEC50) in data set [7] was 6.40.

With `CCN1CCN(C)C/C1=N\c1ccc([N+](=O)[O-])cc1C(=O)Nc1ccccc1`, in [3], the CC50 was above 50 µM. For the same compound, in [9], the selectivity ratio was above 1000. Moreover, in data set [7], the pEC50 is 7.30.

As for `CNCCCN(C)Cc1nc2ccc([N+](=O)[O-])cc2c(=O)n1-c1ccccc1`, in data set [3], the CC50 was above 50 µM. Further, the selectivity ratio in data set [9] is above 83.3. In [7], the pEC50 was 6.22.

The compound `CN1CCN(C)/C(=N/c2cc(F)c(F)cc2C(=O)Nc2ccccc2)C1` showed a CC50 in data set [3] above 50 µM. The selectivity ratio in data set [9] was above 11.4. Further, in [7], the pEC50 is 5.36.

With `O=c1c2cc([N+](=O)[O-])ccc2nc(CN2CCNCC2)n1-c1ccccc1`, the CC50 in data set [3] is above 50 µM. In data set [9], the selectivity ratio is above 250. Also, the pEC50 in data set [7] was 6.70.

In data set [3], `COc1ccccc1NC(=O)c1cc([N+](=O)[O-])ccc1/N=C1\CN(C)CCN1C` registered a CC50 above 50 µM. Also, the selectivity ratio in [9] was above 1.5. In addition, the pEC50 in data set [7] was 4.47.

`O=c1c2cc([N+](=O)[O-])ccc2nc(CN2CCCNC2)n1-c1ccccc1` displayed a CC50 in [3] above 50 µM. Moreover, the selectivity ratio in [9] was above 45.5. Besides, the pEC50 in [7] was 5.96.

Consider `Cn1c(=O)c2[nH]cnc2n(C)c1=O.O` [THEOPHYLLINE], for which the permeability in data set [13] was determined as 0.32 ×10⁻⁶ cm/s.

`CN1CCN(C)/C(=N/c2ccc(C(F)(F)F)cc2C(=O)Nc2ccccc2)C1`: the CC50 in [3] was above 50 µM. The selectivity ratio in data set [9] is above 2.2. Further, the pEC50 in data set [7] was 4.65.

Compound `CN1CCN(C)/C(=N/c2ccc([N+](=O)[O-])cc2C(=O)NCc2ccccc2)C1` came in with a CC50 in data set [3] above 50 µM. Also, in data set [9], the selectivity ratio was above 13.5. Further, the pEC50 in data set [7] was 5.43.

In turn, `C=C[C@H]1C[N@@]2CC[C@H]1C[C@@H]2[C@@H](O)c1ccnc2ccc(OC)cc12` [QUINIDINE] had an inhibition at 10 µM in data set [14] of 88%.

In [3], `CN1CCN(C)/C(=N/c2ccc([N+](=O)[O-])cc2C(=O)Nc2ccsc2)C1` registered a CC50 above 50 µM. Also, the selectivity ratio in data set [9] was found to be 100. In addition, the pEC50 in [7] is 6.30.

Consider `CN1CCN(C)/C(=N/c2ccc(C#N)cc2C(=O)Nc2ccccc2F)C1`, for which the CC50 in data set [3] was above 50 µM. Besides, the selectivity ratio in [9] is above 13.5. Moreover, the pEC50 in data set [7] was 5.43.

Consider `CN1CCN(C)/C(=N/c2cc(Cl)c(C#N)cc2C(=O)Nc2ccccc2)C1`, for which, in data set [3], the CC50 is above 50 µM. In addition, in data set [9], the selectivity ratio was above 500. For the same compound, the pEC50 in data set [7] is 7.00.
